From ChEMBL document CHEMBL1157331, “Xenicane-type diterpenes with cytotoxicity from Xenia florida” (J Nat Prod, 2006)
In brackets after ≈: the same amount, converted by molar mass.

Assays:
KB = assay: Cytotoxicity against human KB cells after 72 hrs; format: functional; details: read-out: ED50 (the source's name)
Procedure, shortened: (§1)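 Methylene blue binding to fixed cell monolayers. 2880 cells/well seeded, 3 h later sample added; samples prepared at […], incubated 37 °C for 3 days. Absorbance read at 650 nm. ED50 is the concentration giving 50% reduction of absorbance versus untreated cells. Mitomycin as positive control.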

[1] = Cytotoxicity against human Hepa cells after 72 hrs; format: functional; details: read-out: ED50 (the source's name); procedure, shortened: as §1
WiDr = assay: Cytotoxicity against human WiDr cells after 72 hrs; format: functional, cell-based; details: for EC50: read-out: ED50 (the source's name); procedure, shortened: as §1

| SMILES | EC50 (KB) [µg/mL] | EC50 [1] [µg/mL] | EC50 (WiDr) [µg/mL] | IC50 (WiDr) [µM] |
| --- | --- | --- | --- | --- |
| C=C1[C@@H]2[C@H](OC(C)=O)OC=C([C@H](OC(C)=O)[C@@H](C=C(C)C)OC(C)=O)[C@H]2CC/C(C)=C/[C@@H](OC(=O)c2ccccc2)[C@H]1OC(=O)c1ccccc1 | > 20 | > 20 | > 20 |  |
| C=C1C(=O)[C@H](OC(=O)c2ccccc2)/C=C(\C)CC[C@@H]2C([C@H](OC(C)=O)[C@@H](C=C(C)C)OC(C)=O)=CO[C@@H](OC(C)=O)[C@@H]12 | > 20 | > 20 | > 20 |  |
| C=C1[C@@H]2[C@H](OC(C)=O)OC=C([C@H](OC(C)=O)[C@@H](C=C(C)C)OC(C)=O)[C@H]2CC/C(C)=C/[C@@H](OC(=O)c2ccccc2)[C@H]1O [FLORXENILIDE A] | > 20 | > 20 | 2.73 (≈ 4.58 µM) | 4.5 |
| C=C1[C@@H]2[C@H](OC(C)=O)OC=C([C@H](OC(C)=O)[C@@H](C=C(C)C)OC(C)=O)[C@H]2CC[C@]2(C)O[C@H]2[C@@H](OC(=O)c2ccccc2)[C@H]1O [FLORXENILIDE B] | 11.4 (≈ 18.6 µM) | 8.03 (≈ 13.1 µM) | 1.88 (≈ 3.07 µM) | 3.7 |
| CO[C@@]12CC[C@H](OC(C)=O)[C@@](C)(CC[C@@H]3/C(=C\C=C\C(C)(C)O)COC(=O)[C@H]31)C2 [FLORXENILIDE C MONOACETATE] | > 20 | > 20 | > 20 |  |
| CO[C@@]12CC[C@H](O)[C@@](C)(CC[C@@H]3/C(=C\C=C\C(C)(C)O)COC(=O)[C@H]31)C2 [FLORXENILIDE C] | > 20 | > 20 | > 20 |  |
| CO[C@@]12[C@H](COC(N)=O)C3=C(C(=O)C(C)=C(N)C3=O)N1C[C@@H]1N[C@@H]12 [MITOMYCIN] | 0.56 (≈ 1.67 µM) | 0.04 (≈ 0.12 µM) | 0.35 (≈ 1.05 µM) |  |
